Data: ChEMBL document CHEMBL1128175, “Pyrrolo[2,1-c][1,4]benzothiazines: synthesis, structure-activity relationships, molecular modeling studies, and cardiovascular activity” (J Med Chem, 1995)

Key:
Cavia porcellus [1] = species: Cavia porcellus; experiment: Tested for the negative chronotropic activity on isolated guinea pig spontaneously beating right atrium at 5*10e-5 M.; type: functional, Cardiac atrium
In short: (§1)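 Spontaneously beating right atria from guinea pigs (300-400 g) in oxygenated Tyrode (95% O2-5% CO2), 35 °C, pH 7.4, recorded isometrically. Compounds from DMSO diluted in PSS (DMSO ≤0.3%), added cumulatively at 0.1-100 µM once steady state was reached.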

Cavia porcellus [2] = species: Cavia porcellus; experiment: Tested for the calcium antagonistic activity on K+-depolarized guinea pig aortic strips at 10e-4 M.; type: functional; settings: Aorta
In short: (§2)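 Guinea pig aortic strips held at 1 g resting force and equilibrated 1 h in PSS. Contracted with 80 mM KCl (K+ replacing Na+). At plateau (about 30 min), compounds in DMSO were added cumulatively at 0.1-500 µM. Relaxation of isometric force measured.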

Cavia porcellus [3] = species: Cavia porcellus; experiment: Inotropic negative potency on spontaneously beating right atrium of guinea pig.(value in parentheses indicate 95% confidence limit*10e-6).; type: functional, Cardiac atrium; in short: as §1
Cavia porcellus [4] = species: Cavia porcellus; experiment: Inotropic negative potency on stimulated guinea pig left atrium.(value in parentheses indicate 95% confidence limit*10e-6).; type: functional; settings: Cardiac atrium, read-out: ED50 (the source's name)
In short: (§3)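 Guinea pig left atria driven at 1 Hz with 0.6-0.8 ms pulses at […], in oxygenated Tyrode at 35 °C, pH 7.4. Isometric force recorded. Cumulative compound additions of 0.1-100 µM from DMSO stock (bath DMSO ≤0.3%), each after steady state. Potency from log concentration-response curves by probit analysis, n = 6-8.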

[5] = molecular target: T1, Voltage-gated L-type calcium channel (Rattus norvegicus, UniProt P22002+Q02485+P27732); experiment: Inhibition of [3H]nitrendipine binding at L-type [Ca2+] channel in rat cortex homogenate by 50%.
In short: (§4)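 Cerebral cortex from male Sprague-Dawley rats, homogenized in 50 mM Na-Hepes pH 7.4 and washed five times by centrifugation at 48000g. Bound ligand collected by rapid filtration and counted. IC50 by log-probit analysis, converted to Ki by the Prusoff method. At least three experiments in triplicate.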

Cavia porcellus [6] = species: Cavia porcellus; experiment: Tested for the negative inotropic activity on isolated guinea pig left atrium at 10e-5 M; type: functional, Cardiac atrium; in short: as §3
[7] = molecular target: T1, Voltage-gated L-type calcium channel; experiment: Calcium antagonistic activity by measuring [3H]nitrendipine displacement at L-type [Ca2+] channel in rat cortex homogenate; type: functional, tissue-based; in short: as §4
Cavia porcellus [8] = species: Cavia porcellus; experiment: Inotropic negative potency on stimulated guinea pig left atrium; type: functional; settings: Cardiac atrium, read-out: ED50 (the source's name); in short: as §3
Cavia porcellus [9] = species: Cavia porcellus; experiment: Inotropic negative potency on spontaneously beating right atrium of guinea pig; type: functional, Cardiac atrium; in short: as §1
[10] = molecular target: T2, Voltage-dependent L-type calcium channel subunit alpha-1C (Rattus norvegicus, UniProt P22002); experiment: Calcium antagonistic activity by measuring [3H]nitrendipine displacement from rat heart L-type [Ca2+] channel; type: functional
T2 sequence (P22002 whole entry, the tested form may be a part): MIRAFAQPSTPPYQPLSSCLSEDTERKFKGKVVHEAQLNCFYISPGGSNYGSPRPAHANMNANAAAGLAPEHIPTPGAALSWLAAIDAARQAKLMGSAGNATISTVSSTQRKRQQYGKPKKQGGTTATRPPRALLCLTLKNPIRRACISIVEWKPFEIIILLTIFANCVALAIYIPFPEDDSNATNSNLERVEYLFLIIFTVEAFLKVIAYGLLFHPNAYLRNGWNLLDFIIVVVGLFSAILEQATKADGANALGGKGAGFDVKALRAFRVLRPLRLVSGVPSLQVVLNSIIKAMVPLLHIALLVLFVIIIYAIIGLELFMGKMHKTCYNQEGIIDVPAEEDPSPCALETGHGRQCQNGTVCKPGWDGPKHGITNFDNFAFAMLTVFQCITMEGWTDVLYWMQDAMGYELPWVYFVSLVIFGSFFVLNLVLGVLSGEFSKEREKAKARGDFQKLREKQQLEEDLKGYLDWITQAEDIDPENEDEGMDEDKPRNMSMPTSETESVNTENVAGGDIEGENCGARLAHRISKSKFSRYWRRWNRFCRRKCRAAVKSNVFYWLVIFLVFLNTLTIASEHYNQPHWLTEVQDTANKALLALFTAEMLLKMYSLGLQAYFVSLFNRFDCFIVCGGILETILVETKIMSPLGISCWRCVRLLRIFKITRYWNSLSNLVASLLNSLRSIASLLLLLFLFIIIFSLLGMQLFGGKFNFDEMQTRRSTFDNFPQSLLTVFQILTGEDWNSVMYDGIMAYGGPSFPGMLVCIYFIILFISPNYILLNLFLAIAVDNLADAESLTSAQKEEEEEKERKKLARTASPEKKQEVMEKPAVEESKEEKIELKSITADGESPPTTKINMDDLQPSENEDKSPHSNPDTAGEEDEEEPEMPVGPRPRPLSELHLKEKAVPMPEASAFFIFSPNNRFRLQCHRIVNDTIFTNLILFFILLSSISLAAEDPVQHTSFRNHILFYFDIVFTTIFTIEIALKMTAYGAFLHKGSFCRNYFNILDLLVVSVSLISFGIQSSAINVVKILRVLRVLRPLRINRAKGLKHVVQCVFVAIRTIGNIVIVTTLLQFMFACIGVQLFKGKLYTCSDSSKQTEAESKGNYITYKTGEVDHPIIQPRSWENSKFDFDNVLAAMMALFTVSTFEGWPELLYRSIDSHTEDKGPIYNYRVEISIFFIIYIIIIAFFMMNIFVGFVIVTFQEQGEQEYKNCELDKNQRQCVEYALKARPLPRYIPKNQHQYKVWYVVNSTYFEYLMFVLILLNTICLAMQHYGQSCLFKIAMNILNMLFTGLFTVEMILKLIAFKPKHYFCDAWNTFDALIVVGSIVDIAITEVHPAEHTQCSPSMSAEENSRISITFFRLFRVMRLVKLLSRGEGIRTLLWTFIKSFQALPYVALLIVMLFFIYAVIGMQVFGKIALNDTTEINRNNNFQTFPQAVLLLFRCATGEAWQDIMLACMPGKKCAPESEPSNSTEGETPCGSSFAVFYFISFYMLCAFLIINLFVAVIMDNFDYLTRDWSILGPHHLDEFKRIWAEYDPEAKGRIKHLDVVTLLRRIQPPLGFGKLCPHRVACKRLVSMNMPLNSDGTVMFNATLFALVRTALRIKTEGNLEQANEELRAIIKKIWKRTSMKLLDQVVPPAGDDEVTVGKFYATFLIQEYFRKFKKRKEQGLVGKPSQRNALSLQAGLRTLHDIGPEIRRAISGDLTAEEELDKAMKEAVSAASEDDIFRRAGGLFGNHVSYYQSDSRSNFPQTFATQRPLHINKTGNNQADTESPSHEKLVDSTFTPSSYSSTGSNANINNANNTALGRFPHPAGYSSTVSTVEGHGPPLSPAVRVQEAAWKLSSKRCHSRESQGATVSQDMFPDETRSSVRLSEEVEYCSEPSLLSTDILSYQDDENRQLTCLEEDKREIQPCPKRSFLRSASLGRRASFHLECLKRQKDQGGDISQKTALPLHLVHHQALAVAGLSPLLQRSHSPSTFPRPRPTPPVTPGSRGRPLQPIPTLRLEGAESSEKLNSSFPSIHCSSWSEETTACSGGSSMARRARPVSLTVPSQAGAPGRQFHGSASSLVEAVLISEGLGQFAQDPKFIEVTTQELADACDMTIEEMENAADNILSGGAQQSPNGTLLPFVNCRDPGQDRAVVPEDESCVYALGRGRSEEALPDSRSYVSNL
In short: (§5)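 Rat hearts perfused through the aorta with ice-cold saline, homogenized in 50 mM Na-Hepes pH 7.4, filtered through cheesecloth and washed five times at 48000g. Incubated 90 min at 0 °C in the dark with [3H]nitrendipine. Six displacer concentrations used, separated by filtration. IC50 by log-probit analysis, converted to Ki by Cheng-Prusoff. At least three experiments in triplicate.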

Cavia porcellus [11] = species: Cavia porcellus; experiment: The compound was tested for the negative chronotropic activity on isolated guinea pig spontaneously beating right atrium at 10e-4 M.; type: functional, Cardiac atrium; in short: as §1
Cavia porcellus [12] = species: Cavia porcellus; experiment: The compound was tested for the calcium antagonistic activity on K+-depolarized guinea pig aortic strips at 10e-4 M.; type: functional; settings: Aorta; in short: as §2
Cavia porcellus [13] = species: Cavia porcellus; experiment: The compound was tested for the negative inotropic activity on isolated guinea pig left atrium at 5*10e-6 M; type: functional, Cardiac atrium; in short: as §3
Cavia porcellus [14] = species: Cavia porcellus; experiment: Tested for the calcium antagonistic activity on K+-depolarized guinea pig aortic strips at 5*10e-5 M.; type: functional, Aorta; in short: as §2
Cavia porcellus [15] = species: Cavia porcellus; experiment: Inotropic negative potency on spontaneously beating right atrium of guinea pig, activity is expressed as […] values; type: functional, Cardiac atrium; in short: as §1
Cavia porcellus [16] = species: Cavia porcellus; experiment: Tested for the negative inotropic activity on isolated guinea pig left atrium at 10e-4 M; type: functional, Cardiac atrium; in short: as §3
Cavia porcellus [17] = species: Cavia porcellus; experiment: Inotropic negative potency on stimulated guinea pig left atrium.; type: functional; settings: Cardiac atrium, read-out: ED50 (the source's name); in short: as §3
[18] = molecular target: T2, Voltage-dependent L-type calcium channel subunit alpha-1C; experiment: The compound was tested for calcium antagonistic activity by measuring [3H]nitrendipine displacement from rat heart L-type calcium channels; Not active; type: functional; in short: as §5
Cavia porcellus [19] = species: Cavia porcellus; experiment: The compound was tested for the negative chronotropic activity on isolated guinea pig spontaneously beating right atrium at 10e-5 M.; type: functional, Cardiac atrium; in short: as §1
[20] = molecular target: T1, Voltage-gated L-type calcium channel; experiment: Calcium antagonistic activity by measuring [3H]nitrendipine displacement at calcium channel in rat cortex homogenate; type: functional, tissue-based; in short: as §4
Cavia porcellus [21] = species: Cavia porcellus; experiment: The compound was tested for the negative inotropic activity on isolated guinea pig left atrium at 5*10e-5 M; type: functional, Cardiac atrium; in short: as §3
Cavia porcellus [22] = species: Cavia porcellus; experiment: The compound was tested for the calcium antagonistic activity on K+-depolarized guinea pig aortic strips; type: functional; settings: Aorta; in short: as §2

COc1ccc(C2(OC(C)=O)Sc3ccccc3-n3cccc32)cc1 (stereo unspecified)
Decrease (Cavia porcellus [1]): 70%
inhibition at 100 µM (Cavia porcellus [2]): 11%
ED30 (Cavia porcellus [3]): 2300 nM
EC50 (Cavia porcellus [4]): 240 nM
IC50 [5]: 30 nM
Decrease (Cavia porcellus [6]): 71%
Ki [7]: 11 nM

COc1ccc([C@@H]2Sc3ccccc3N(CCN(C)C)C(=O)[C@@H]2OC(C)=O)cc1 [DILTIAZEM]
EC50 (Cavia porcellus [8]): 790 nM
Decrease (Cavia porcellus [1]): 94%
inhibition at 100 µM (Cavia porcellus [2]): 88%
ED30 (Cavia porcellus [9]): 70 nM
Decrease (Cavia porcellus [6]): 78%

c1ccc(C2(c3ccccc3)Sc3ccccc3-n3cccc32)cc1
IC50 [5]: 465 nM
Ki [7]: 178 nM

COc1ccc(C2Sc3ccccc3-n3c(CN(C)C)ccc32)cc1 (stereo unspecified)
EC50 (Cavia porcellus [8]): 810 nM
Ki [10]: 53 nM
Decrease (Cavia porcellus [11]): 30%
inhibition at 100 µM (Cavia porcellus [12]): 10%
Decrease (Cavia porcellus [6]): 75%

COc1ccc(C2Sc3ccccc3-n3c(CN(C)C)ccc32)c(OC)c1 (stereo unspecified)
EC50 (Cavia porcellus [8]): 150 nM
Ki [10]: 160 nM
Decrease (Cavia porcellus [13]): 68%
Inhibition (Cavia porcellus [14]): 5%
Decrease (Cavia porcellus [11]): 20%

COc1ccc(C2Sc3ccccc3-n3c(CN4CCOCC4)ccc32)cc1 (stereo unspecified)
IC50 [5]: > 5000 nM

COc1ccc(C2Sc3ccccc3-n3cccc32)cc1 (stereo unspecified)
IC50 [5]: > 5000 nM

COc1ccc(C2Sc3ccccc3-n3c(CNc4ccc(F)cc4)ccc32)c(OC)c1 (stereo unspecified)
IC50 [5]: > 5000 nM

COc1ccc(C2(c3ccc(OC)cc3)Sc3ccc(C(F)(F)F)cc3-n3cccc32)cc1
IC50 [5]: > 5000 nM

COc1ccc(C2Sc3ccccc3-n3c(CNc4ccc(F)cc4)ccc32)cc1 (stereo unspecified)
IC50 [5]: > 5000 nM

Clc1cccc2c1SC(c1ccccc1)(c1ccccc1)c1cccn1-2
IC50 [5]: 320 nM
Ki [7]: 120 nM

CN(C)Cc1ccc2n1-c1ccccc1SC2c1ccccc1 (stereo unspecified)
EC50 (Cavia porcellus [8]): 1500 nM
Decrease (Cavia porcellus [1]): 76%
inhibition at 100 µM (Cavia porcellus [2]): 42%
ED30 (Cavia porcellus [15]): 510 nM
Decrease (Cavia porcellus [16]): 79%

COc1ccc([C@H]2Sc3ccccc3N3C(=O)CC[C@H]23)cc1
EC50 (Cavia porcellus [8]): 1200 nM
Ki [10]: 35 nM
Decrease (Cavia porcellus [1]): 39%
inhibition at 100 µM (Cavia porcellus [2]): 32%
IC50 [5]: 4.4 nM
Decrease (Cavia porcellus [16]): 60%
Ki [7]: 2 nM

FC(F)(F)c1ccc2c(c1)-n1cccc1C(c1ccccc1)(c1ccccc1)S2
IC50 [5]: 2060 nM
Ki [7]: 772 nM

CC(=O)OC1(c2ccccc2)Sc2ccc(C(F)(F)F)cc2-n2cccc21 (stereo unspecified)
IC50 [5]: 65 nM
Ki [7]: 24 nM

CN(C)Cc1ccc2n1-c1cccc(Cl)c1SC2(c1ccccc1)c1ccccc1
Ki [10]: 26 nM
IC50 [5]: 82 nM
Ki [7]: 31 nM

Clc1ccc2c(c1)-n1cccc1C(c1ccccc1)(c1ccccc1)S2
IC50 [5]: 4350 nM
Ki [7]: 1630 nM

COc1ccc(C2(c3ccc(OC)cc3)Sc3ccccc3-n3c(CN(C)C)ccc32)cc1
EC50 (Cavia porcellus [8]): 730 nM
Decrease (Cavia porcellus [1]): 48%
inhibition at 100 µM (Cavia porcellus [2]): 12%
IC50 [5]: 2160 nM
Decrease (Cavia porcellus [16]): 78%
Ki [7]: 809 nM

CN(C)Cc1ccc2n1-c1ccccc1SC2(c1ccccc1)c1ccccc1
Decrease (Cavia porcellus [1]): 10%
inhibition at 100 µM (Cavia porcellus [2]): 3.4%
Decrease (Cavia porcellus [6]): 56%
EC50 (Cavia porcellus [17]): 890 nM

COc1ccc(C2Oc3ccccc3-n3c(CN(C)C)ccc32)cc1 (stereo unspecified)
Ki [18]: Not Active
EC50 (Cavia porcellus [8]): 920 nM
inhibition at 100 µM (Cavia porcellus [2]): 24%
Decrease (Cavia porcellus [19]): 22%
IC50 [5]: 4670 nM
Decrease (Cavia porcellus [16]): 69%
Ki [7]: 1750 nM

COc1ccc(CCN(C)Cc2ccc3n2-c2ccccc2SC3c2ccccc2)cc1OC (stereo unspecified)
Ki [20]: 74 nM
IC50 [5]: 198 nM

CCC(C)NCc1ccc2n1-c1ccccc1SC2c1ccc(OC)cc1OC (stereo unspecified)
EC50 (Cavia porcellus [8]): 600 nM
Ki [10]: 640 nM
ED30 (Cavia porcellus [9]): 420 nM
Ki [20]: 5.5 nM
Inhibition (Cavia porcellus [14]): 18%
Decrease (Cavia porcellus [21]): 85%
IC50 [5]: 15 nM
Decrease (Cavia porcellus [11]): 67%

COc1ccc(C2Sc3ccccc3-n3c(CN(C)CCc4ccc(OC)c(OC)c4)ccc32)c(OC)c1 (stereo unspecified)
EC50 (Cavia porcellus [8]): 860 nM
Decrease (Cavia porcellus [1]): 18%
Ki [20]: 740 nM
Inhibition (Cavia porcellus [14]): 10%
Decrease (Cavia porcellus [21]): 62%
IC50 [5]: 1600 nM

COc1ccc(C2Sc3ccccc3-n3c(CN(C)CCc4ccc(OC)c(OC)c4)ccc32)cc1 (stereo unspecified)
EC50 (Cavia porcellus [8]): 840 nM
Ki [10]: 8.3 nM
Decrease (Cavia porcellus [1]): 32%
inhibition at 100 µM (Cavia porcellus [2]): 4%
Decrease (Cavia porcellus [16]): 86%

CN(C)Cc1ccc2n1-c1cc(C(F)(F)F)ccc1SC2(c1ccccc1)c1ccccc1
IC50 [5]: 107 nM
Ki [7]: 40.1 nM

COc1ccc(C2(c3ccc(OC)cc3)Sc3ccccc3-n3cccc32)cc1
IC50 [5]: > 5000 nM

COc1ccc(C2Sc3ccccc3-n3c(CNCCc4ccc(OC)c(OC)c4)ccc32)c(OC)c1 (stereo unspecified)
EC50 (Cavia porcellus [8]): 560 nM
Decrease (Cavia porcellus [1]): 10%
Inhibition (Cavia porcellus [14]): 9%
Decrease (Cavia porcellus [21]): 83%

O=C1CC[C@@H]2[C@@H](c3ccccc3)Sc3ccccc3N12
IC50 (Cavia porcellus [22]): 20000 nM
EC50 (Cavia porcellus [8]): 230 nM
Decrease (Cavia porcellus [1]): 20%
inhibition at 100 µM (Cavia porcellus [2]): 37%
IC50 [5]: 0.78 nM
Decrease (Cavia porcellus [6]): 66%
Ki [7]: 0.29 nM

CCC(C)NCc1ccc2n1-c1ccccc1SC2c1ccc(OC)cc1 (stereo unspecified)
Ki [20]: 4.4 nM
IC50 [5]: 12 nM

CC(=O)OC1(c2ccccc2)Sc2ccccc2-n2cccc21 (stereo unspecified)
Decrease (Cavia porcellus [1]): 33%
inhibition at 100 µM (Cavia porcellus [2]): 36%
EC50 (Cavia porcellus [4]): 380 nM
Decrease (Cavia porcellus [21]): 86%
IC50 [5]: 4700 nM
Ki [7]: 1830 nM

COc1ccc(C2Sc3ccccc3-n3c(CNCCc4ccc(OC)c(OC)c4)ccc32)cc1 (stereo unspecified)
EC50 (Cavia porcellus [8]): 450 nM
Decrease (Cavia porcellus [1]): 14%
Inhibition (Cavia porcellus [14]): 16%
Decrease (Cavia porcellus [16]): 82%
